Reference: ChEMBL document CHEMBL1641452, “Synthesis and in vitro anti-hepatitis B virus activity of six-membered azanucleoside analogues” (Bioorg Med Chem, 2011)
Values after ≈ are worked out from the molar mass of the structure shown.

Tests used:
[1] = Cytotoxicity against human HepG2(2.2.15) cells; type: cell-based; details: read-out: TC50 (the source's name)
[2] = Selectivity index, ratio of TC50 for human HepG2(2.2.15) cells to IC50 for Hepatitis B virus; type: toxicity; details: read-out: Selectivity Index
[3] = system: Hepatitis B virus; assay: Antiviral activity against Hepatitis B virus infected in human HepG2.2.15 cells assessed as inhibition of viral DNA replication by semi-quantitative EIA; type: functional, organism-based; details: HepG2 2.2.15
How it was run: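 HepG2 2.2.15 cells, derived from hepatoblastoma HepG2 and stably transfected with HBV, were seeded in flat-bottomed tissue culture wells. They received eight consecutive daily doses of compound in RPMI1640 with 2% fetal bovine serum, with lamivudine as the positive control. HBV nucleic acids and proteins were analysed at the end of treatment (day 8).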

| Compound | CC50 [1] [µg/mL] | selectivity ratio [2] | IC50 [3] [µg/mL] |
| --- | --- | --- | --- |
| Cc1cn([C@@H]2[C@@H](O)[C@H](O)[C@@H](O)CN2C(=O)OC(C)(C)C)c(=O)[nH]c1=O | 1000 (≈ 2800 µM) |  |  |
| Cc1cn([C@H]2[C@@H](O)[C@H](O)[C@@H](O)CN2C(=O)OC(C)(C)C)c(=O)[nH]c1=O | 1000 (≈ 2800 µM) |  |  |
| CC(C)(C)OC(=O)N1C[C@H](O)[C@@H](O)[C@@H](O)[C@@H]1n1cc(F)c(=O)[nH]c1=O | 29 (≈ 80.3 µM) |  |  |
| CC(C)(C)OC(=O)N1C[C@@H](O)[C@@H](O)[C@H](O)[C@H]1n1cnc2c(N)ncnc21 | 1000 (≈ 2730 µM) | 4 | 247 (≈ 675 µM) |
| CC(C)(C)OC(=O)N1C[C@@H](O)[C@@H](O)[C@H](O)[C@@H]1n1cnc2c(N)ncnc21 | 1000 (≈ 2730 µM) |  |  |
| CC(C)(C)OC(=O)N1C[C@@H](O)[C@@H](O)[C@H](O)[C@H]1n1cc(F)c(=O)[nH]c1=O | 37 (≈ 103 µM) | 13.5 | 2.74 (≈ 7.58 µM) |
| CC(C)(C)OC(=O)N1CC(O)[C@@H](O)[C@H](O)[C@H]1n1cnc2c(N)ncnc21 (single isomer, unassigned) | > 1000 |  |  |
| CC(C)(C)OC(=O)N1CC(O)[C@@H](O)[C@H](O)[C@H]1n1ccc(=O)[nH]c1=O (single isomer, unassigned) | > 1000 |  |  |
| CC(C)(C)OC(=O)N1CC(O)[C@@H](O)[C@H](O)[C@H]1n1cc(F)c(=O)[nH]c1=O (single isomer, unassigned) | 192 (≈ 533 µM) |  |  |
| CC(C)(C)OC(=O)N1CC(O)[C@@H](O)[C@H](O)[C@H]1n1ccc(N)nc1=O (single isomer, unassigned) | > 1000 |  |  |
| Cc1cn([C@@H]2[C@H](O)[C@H](O)C(O)CN2C(=O)OC(C)(C)C)c(=O)[nH]c1=O (single isomer, unassigned) | 430 (≈ 1200 µM) | 4.6 | 93 (≈ 260 µM) |
| Cc1cn([C@H]2[C@H](O)[C@H](O)C(O)CN2C(=O)OC(C)(C)C)c(=O)[nH]c1=O (single isomer, unassigned) | 577 (≈ 1620 µM) | 17.5 | 33 (≈ 92.4 µM) |
| CC(C)(C)OC(=O)N1CC(O)[C@@H](O)[C@@H](O)[C@@H]1n1cnc2c(N)ncnc21 (single isomer, unassigned) | 693 (≈ 1890 µM) | 3.6 | 281 (≈ 767 µM) |
| CC(C)(C)OC(=O)N1C[C@@H](O)C(O)C(O)C1n1cnc2c(N)ncnc21 (single isomer, unassigned) | 1000 (≈ 2730 µM) | 3.2 | 316 (≈ 862 µM) |
| Cc1cn([C@@H]2[C@@H](O)[C@H](O)C(O)CN2C(=O)OC(C)(C)C)c(=O)[nH]c1=O (single isomer, unassigned) | > 1000 |  |  |
| Nc1ccn([C@@H]2CS[C@H](CO)O2)c(=O)n1 [LAMIVUDINE] | 1000 (≈ 4360 µM) | 222 | 4.51 (≈ 19.7 µM) |
